Source: PubChem BioAssay
Rpn11 block = Rpn11 (human) deubiquitinase inhibition; human 26S proteasome, Ub4-pepOG fluorescence polarization; 20S core pre-blocked with epoxomicin; 360,000 compounds, 0.59% hits; O00487; calls only at 20 µM;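 active = inhibition at 20 µM, scaled to each plate's controls, above about 33%, limit read from the data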
Target sequence (O00487 whole entry, looked up): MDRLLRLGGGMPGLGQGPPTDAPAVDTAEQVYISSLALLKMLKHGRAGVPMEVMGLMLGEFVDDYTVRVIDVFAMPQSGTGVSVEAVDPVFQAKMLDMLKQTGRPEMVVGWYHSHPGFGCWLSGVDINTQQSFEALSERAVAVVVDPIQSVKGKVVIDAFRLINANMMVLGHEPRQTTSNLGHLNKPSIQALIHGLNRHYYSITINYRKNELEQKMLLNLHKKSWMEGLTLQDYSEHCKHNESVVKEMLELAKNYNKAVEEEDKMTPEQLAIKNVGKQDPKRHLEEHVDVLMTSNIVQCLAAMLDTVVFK
HNF4A DNA FP = change in binding of human HNF4 alpha to DNA; activity change, % at 10 µM; AID 1224865; 360,000 compounds, 0.3% hits; HNF4a-FITC DNA binding, fluorescence polarization, 1 h; in the data active = activity change above about 30%, passing the limit was not always enough
IDE act = activators of human insulin-degrading enzyme in cells. P14735. HEK cells, FAbeta-B cleavage, fluorescence polarization; 0% vehicle, 100% cell-free pure enzyme wells. activation, % at 5.96 µM. 340,000 compounds, 0.073% hits;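 active = activation above the mean of all tested compounds plus 3 SD, set per screening campaign, cut at about 17% in these data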
CSN deneddyl inh = CSN deneddylation inhibition. Q92905. Purified CSN, SCF-Nedd8-OG deneddylation, fluorescence polarization. inhibition, % at 12.5 µM. 360,000 compounds, 0.38% hits. AID 651999;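 active = pattern-corrected inhibition above about 35%, with an unprinted fluorescence ratio check between 0.5 and 1.5, limit read from the data, passing the limit was not always enough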;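 note: 0% = enzyme with substrate and 100% = substrate without enzyme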
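assay system = purified human Csn5 enzyme expressed in HEK293T cells | amount = 0.24 nM enzyme | buffer or medium = Tris/NaCl/DTT buffer, pH 7.5 | reagent = 10 nM SCFSkp2-Nedd8OG | compound = one concentration, 12.5 µM, 0.25% DMSO | times = 90 min reaction at room temperature | signal = FP | read-out basis = % inhibition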
IDE cell inh = inhibits human insulin-degrading enzyme in HEK cells. P14735. FAbetaB cleavage, fluorescence polarization. inhibition, % at 5.59 µM. 320,000 compounds, 0.41% hits. AID 434962;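 active = percent inhibition above the average of all tested compounds plus 3 SD, set per screening campaign, cut at about 16% in these data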;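 note: IDE supplied by intact live HEK cells; FP after avidin binding of uncleaved biotin substrate so inhibition keeps polarization high; 0% = DMSO wells and 100% = 60 µM reference IDE inhibitor Ii1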
TPT1 inhibitor = blocks Candida albicans tRNA 2'-phosphotransferase; 300,000 compounds, 0.81% hits; recombinant caTPT1, FP RNA substrate dephosphorylation; inhibition, % at 5 µM;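 active = inhibition above the mean of all tested compounds plus 3 SD, set per screening campaign, cut at about 24% in these data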;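 note: plate controls were DMSO alone for no effect and ferristatin control at 100 nM for full effect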
* = called active by the depositor; i = inactive; x = no result given; + = active, no number. Sampled rows, rich in hits. Any-hit rate of the full collection: about 1.7%.

SMILES	Rpn11 block	HNF4A DNA FP	IDE act	CSN deneddyl inh	IDE cell inh	TPT1 inhibitor
O=C(/C=C/c1ccc(Cl)cc1)Nc1ccc(N2CCCCC2)cc1	i	16	40*	1	3	3
COc1ccc(S(=O)(=O)NC(CCSC)C(=O)NC2CCCCC2)cc1 (configuration not stated)	i	1	6	-7	-1	0
N#Cc1c(N2CCCC2)nc(N)c2c(N)nc(N3CCCC3)cc12	i	36	-3	55*	-5	0
O=C(Nc1cccc(C(F)(F)F)c1)c1cccc(NS(=O)(=O)c2ccc(Br)c(C(=O)O)c2)c1	i	0	3	0	3	5
Cc1ccccc1-n1nnnc1SCC(C)C	i	1	-1	0	9	3
COc1ccc(C)cc1N(CC(=O)N1CCCCCC1)S(C)(=O)=O	i	0	6	3	-2	2
Cc1cccc(NS(=O)(=O)c2ccc(NC(=O)N3CCCCC3)cc2)c1	i	0	3	43*	2	-3
O=C(NCc1ccccc1)C(c1ccccc1)n1c(=O)c(-c2ccco2)nc2ccccc21 (configuration not stated)	x	27	x	10	x	x
N#CC1=C(N)OC2=C(C(=O)CCC2)C1c1ccccc1 (configuration not stated)	i	8	-1	-5	3	0
CCCC(C(=O)Nc1ccc(S(=O)(=O)Nc2ncccn2)cc1)c1ccccc1 (configuration not stated)	i	34*	7	0	0	-3
COCCn1c(SCC(=O)c2ccc3c(c2)OCCO3)nnc1C(C)C	i	1	2	84*	8	-1
Nc1nc(NCC(=O)O)nc(NC2CCCCC2)c1[N+](=O)[O-]	i	46*	5	1	x	x
Fc1ccc(C2=CC(c3ccc(Br)o3)n3ncnc3N2)cc1 (configuration not stated)	i	-115	-67	-46	92*	-69
O=C(Nc1ccc2nc(-c3ccccc3)[nH]c2c1)c1ccco1	i	0	-7	0	2	-3
O=C(NC1CCCCC1)C(c1ccccc1F)n1c(=O)c(-c2ccco2)nc2ccccc21 (configuration not stated)	x	34*	x	20	x	x
Cn1cc(C(=O)c2ccccc2C(=O)O)cc1C(=O)C(Cl)(Cl)Cl	i	1	3	43*	4	0
CN1CCc2c(sc(NC(=O)Cc3ccc(F)cc3)c2C(N)=O)C1	i	2	5	9	0	0
C=C(C)COc1ccc(-c2[nH]ncc2Oc2ccc(OC)cc2)c(O)c1	i	-3	21*	-3	2	-1
COc1ccc(C)cc1N(CC(=O)N1CCCC1)S(C)(=O)=O	i	9	-4	70*	0	-2
C#CCOCCOCCOCCNc1nc(N2CCN(C(=O)[C@H](CCCCN)n3cc([C@@H](N)C(C)CC)nn3)CC2)nc(N2CCN(C(=O)[C@H](Cc3cc4ccccc4[nH]3)n3cc([C@@H](N)C(C)CC)nn3)CC2)n1 (some centres not stated)	i	49*	3	21	5	x
CSc1nnc(C)c(=O)n1COC(=O)COc1ccccc1	i	2	3	8	2	-4
Cc1cc2nc(-c3ccco3)c(Cc3cccc(Cl)c3)n2c(C)c1Br	x	6	x	36*	x	x
COc1ccc(OCC(=O)Nc2cccc(-c3nc4ccccc4o3)c2)cc1	i	-9	-6	-2	9	1
O=C(C1CCCN(S(=O)(=O)c2ccccc2[N+](=O)[O-])C1)N1CCN(c2ccccc2)CC1 (configuration not stated)	i	-2	-3	-4	18*	-1
O=C(O)CCCCCN1C(=O)/C(=C\c2ccncc2)SC1=S	i	-1	-2	7	4	2
SMILES	Rpn11 block	HNF4A DNA FP	IDE act	CSN deneddyl inh	IDE cell inh	TPT1 inhibitor
Cc1ccc(C(=O)NNC(=O)CSc2nnc3c(n2)[nH]c2ccc(F)cc23)cc1	i	-10	-2	43*	7	-1
Cc1ccc(NS(=O)(=O)c2ccc(NC(=O)N3CCCCC3)cc2)cc1	i	-4	-4	5	0	-2
CC(C)(C)NC(=O)C(c1ccc(C(F)(F)F)cc1)n1c(=O)c(-c2ccco2)nc2ccccc21 (configuration not stated)	x	42*	x	27	x	x
CC(=O)N1CCc2cc(S(=O)(=O)NCCC(=O)NC3CCN(Cc4ccccc4)CC3)ccc21	i	-1	1	4	0	-1
O=C(CSc1nc2sc3c(c2c(=O)n1-c1ccccc1)CCCC3)N/N=C/c1ccccc1C(=O)O	i	-1	3	50*	-2	0
C=CCn1c(SCc2ccc3c(c2)OCO3)nc2scc(-c3ccco3)c2c1=O	i	-24	-4	57*	3	0
Cc1ccc(C2CC(=O)N3CN(c4ccc(Br)cc4)CSC3=C2C#N)o1 (configuration not stated)	+	-11	-9	35*	10	18
COc1cccc2cc(C(=O)NNC(=O)c3ccc(Br)cc3)c(=O)oc12	i	1	8	110*	5	1
NC(=O)CC(NC(=O)Cc1ccc(Br)cc1)c1ccc(NC2CCN(Cc3ccccc3)CC2)c([N+](=O)[O-])c1 (configuration not stated)	i	-4	-6	53*	2	1
CC(=O)Nc1cccc(C(=O)N/N=C/c2cccnc2)c1	i	4	-6	5	1	-1
CCOc1ccc(N=Cc2c(C)[nH]n(-c3nc4ccccc4[nH]3)c2=O)cc1	i	3	6	14	10	1
Cc1cc(C)c2c(c1)CC(C)(C)CC2=O	i	57*	4	-3	x	x
[O-]/C(=C(\C(=S)Nc1ccccc1F)[n+]1ccccc1)c1ccc(OC(F)F)cc1	i	75*	4	6	0	4
O=C(NN1C(=O)/C(=C/c2cc([N+](=O)[O-])ccc2O)SC1=S)c1ccccc1O	x	x	x	x	-3	53*
CCCC(=O)N/C(N)=N/c1nc(C)c2ccccc2n1	i	-3	9	1	1	2
COc1cc(Cl)c(C)cc1NC(=O)CSc1nc2ccccc2o1	i	0	2	2	0	-1
O=C(COC(=O)c1cnccn1)c1ccc(Cl)c([N+](=O)[O-])c1	i	5	0	-5	5	-1
CC(=O)Nc1cccc(-c2ccnc3c2CC(C)(C(=O)Nc2ccc4c(c2)OCO4)O3)c1 (configuration not stated)	i	4	x	2	x	x
CCCC(=O)Nc1sc2c(c1C(=O)OCC)CC(C)(C)OC2	i	1	2	-2	-1	1
